The results in this text go back to ChEMBL document CHEMBL2434969, “[(4-Hydroxyl-benzo[4,5]thieno[3,2-c]pyridine-3-carbonyl)-amino]-acetic acid derivatives; HIF prolyl 4-hydroxylase inhibitors as oral erythropoietin secretagogues” (Bioorg Med Chem Lett, 2013).

Series [1] relates to Mus musculus. As to the kind of experiment: Anti-anemia activity in ICR mouse assessed as increase in hemoglobin level at 50 mg/kg, qd administered for 12 days measured on day 13. It is filed as functional, organism-based. Set-up: dose 50 mg/kg. The procedure, abridged: (§1)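 Normal male ICR mice, 6 weeks old, dosed once daily for 4 days (QDx4) or 12 days (QDx12) alongside a vehicle group. Mice were split into groups by blood sampling day (D5, D8, D13, D16). Hematocrit, RBC count and Hb were measured in blood. Statistics: P<0.05 and P<0.01 vs vehicle at each sampling time.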

In series [2] the test system is Mus musculus. As to the kind of experiment: Anti-anemia activity in ICR mouse assessed as increase in hematocrit level at 50 mg/kg, qd administered for 4 days measured on day 8. The class given is functional, organism-based. Set-up: dose 50 mg/kg. The procedure, abridged:
as §1

For series [3], the system named is Mus musculus. As to the kind of experiment: Anti-anemia activity in ICR mouse assessed as increase in red blood cell count at 50 mg/kg, qd administered for 12 days measured on day 13. Set-up: dose 50 mg/kg. The class given is functional, organism-based. The procedure, abridged: as §1
In series [4] the test system is Mus musculus. Nature of the series: Anti-anemia activity in ICR mouse assessed as increase in hemoglobin level at 50 mg/kg, qd administered for 4 days measured on day 5. It is filed as functional, organism-based. Set-up: dose 50 mg/kg. Put shortly:
as §1

Series [5] has as its system Mus musculus. As to the kind of experiment: Anti-anemia activity in ICR mouse assessed as increase in red blood cell count at 50 mg/kg, qd administered for 12 days measured on day 16. The class given is functional, organism-based. Details: dose 50 mg/kg. Put shortly:
as §1

In series [6] the test system is Mus musculus. Nature of the series: Anti-anemia activity in ICR mouse assessed as increase in hematocrit level at 50 mg/kg, qd administered for 4 days measured on day 5. It is filed as functional, organism-based. Set-up: dose 50 mg/kg. Put shortly:
as §1

In series [7] the test system is Mus musculus. Nature of the series: Anti-anemia activity in ICR mouse assessed as increase in hematocrit level at 50 mg/kg, qd administered for 12 days measured on day 16. The class given is functional, organism-based. Details: dose 50 mg/kg. The procedure, abridged:
as §1

For series [8], the system named is Mus musculus. Nature of the series: Anti-anemia activity in ICR mouse assessed as increase in hemoglobin level at 50 mg/kg, qd administered for 12 days measured on day 16. Set-up: dose 50 mg/kg. It is filed as functional, organism-based. The procedure, abridged:
as §1

Series [9] has as its system Mus musculus. As to the kind of experiment: Anti-anemia activity in ICR mouse assessed as increase in hematocrit level at 50 mg/kg, qd administered for 12 days measured on day 13. The class given is functional, organism-based. Set-up: dose 50 mg/kg. Put shortly: as §1
Series [10] deals with Mus musculus. As to the kind of experiment: Anti-anemia activity in ICR mouse assessed as increase in hemoglobin level at 50 mg/kg, qd administered for 4 days measured on day 8. The class given is functional, organism-based. Set-up: dose 50 mg/kg. Put shortly: as §1
Series [11] concerns Mus musculus. As to the kind of experiment: Anti-anemia activity in ICR mouse assessed as increase in red blood cell count at 50 mg/kg, qd administered for 4 days measured on day 8. The class given is functional, organism-based. Details: dose 50 mg/kg. Put shortly:
as §1

Series [12] deals with Mus musculus. As to the kind of experiment: Anti-anemia activity in ICR mouse assessed as increase in red blood cell count at 50 mg/kg, qd administered for 4 days measured on day 5. Set-up: dose 50 mg/kg. The class given is functional, organism-based. Put shortly: as §1
Series [13] can be described thus: Volume of distribution at steady state in CD1 mouse at 4 mg/kg, iv. Conditions: in vivo, read-out: Vdss. The class given is ADME, organism-based. Details: dose 4 mg/kg, route intravenous.
A short description of series [14]: Metabolic stability in mouse S9 fraction assessed as compound remaining measured at 60 mins. The class given is ADME. Conditions: s9, 1 h.
Series [15] is described as follows: Tmax in CD1 mouse at 20 mg/kg, po. It is filed as ADME, organism-based. Set-up: dose 20 mg/kg, route oral. The conditions noted are these: in vivo.
The nature of series [16]: Half life in CD1 mouse at 4 mg/kg, iv. The conditions noted are these: in vivo. It is filed as ADME, organism-based. Details: dose 4 mg/kg, route intravenous.
Series [17] is described as follows: Metabolic stability in mouse microsomes assessed as compound remaining measured at 60 mins. The class given is ADME, Microsome. Conditions: read-out: Stability.
A short description of series [18]: AUC (0 to t) in CD1 mouse at 20 mg/kg, po. The class given is ADME, organism-based. Details: dose 20 mg/kg, route oral. Conditions: plasma.
Series [19] is described as follows: AUC (0 to t) in CD1 mouse at 4 mg/kg, iv. It is filed as ADME, organism-based. Details: dose 4 mg/kg, route intravenous. The conditions noted are these: plasma.
Series [20] in a line: Metabolic stability in human microsomes assessed as compound remaining measured at 60 mins. The class given is ADME, Microsome. The conditions noted are these: read-out: Stability.
Series [21] in a line: Cmax in CD1 mouse at 20 mg/kg, po. It is filed as ADME, organism-based. Details: dose 20 mg/kg, route oral. The conditions noted are these: in vivo.
Series [22] in a line: Metabolic stability in human S9 fraction assessed as compound remaining measured at 60 mins. The class given is ADME. The conditions noted are these: read-out: Stability.
Series [23] in a line: Clearance in CD1 mouse at 4 mg/kg, iv. It is filed as ADME, organism-based. Set-up: dose 4 mg/kg, route intravenous. Conditions: in vivo.
The nature of series [24]: Bioavailability in CD1 mouse at 4 mg/kg, iv. It is filed as ADME, organism-based. Conditions: in vivo.

Molecules are shown by their SMILES. Active and inactive are the calls of the source. The rule behind the calls is not given here.

Take `O=C(O)CNC(=O)c1nc(Cl)c2ccccc2c1O`: the inhibition entry in the series on Mus musculus [1], in the series on Mus musculus [2], with Mus musculus [3], in the series on Mus musculus [4], in the series on Mus musculus [5] and with Mus musculus [6] was “Active” in each case. For the same molecule, the inhibition entry in the series with Mus musculus [7], with Mus musculus [8], with Mus musculus [9], in the series on Mus musculus [10], with Mus musculus [11] and with Mus musculus [12] was “Active” in each case.

With `O=C(O)CNC(=O)c1nc(Cl)c2c(sc3ccccc32)c1O`, the Vd in series [13] was determined as 0.503 L/kg. Moreover, the Stability in series [14] amounted to 125.7%. Moreover, in series [15], the Tmax is 0.5 h. The molecule also showed a half-life in [16] of 2.79 h. The remaining at 1 h in series [17] was 68.6%; in series [20] it was 119%; in series [22] it was 101%. Besides, the figures for the AUC(0-t) in [18] and in [19] were 53700 ng·h/mL and 17000 ng·h/mL, respectively. The highest concentration (Cmax) in [21] was 15100 ng/mL. Moreover, in [23], the clearance was 3.92 mL/min/kg. Further, the bioavailability in [24] stood at 63.2%.
